Screening data: PubChem BioAssay, several laboratories
TPT1 inh: inhibitors of Candida albicans tRNA 2'-phosphotransferase TPT1; inhibition, % at 5 µM; recombinant caTPT1, FP RNA substrate dephosphorylation; actives 0.81% (n = 300,000); AID 1962;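 active means inhibition above the mean of all tested compounds plus 3 SD, set per screening campaign, cut at about 24% in these data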;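 further: plate controls were DMSO alone for no effect and ferristatin control at 100 nM for full effect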
HNF4A DNA FP: change in binding of human HNF4 alpha to DNA; actives 0.3% (n = 360,000); P41235; HNF4a-FITC DNA binding, fluorescence polarization, 1 h; activity change, % at 10 µM; in the data active means activity change above about 30%, passing the limit was not always enough
CSN deneddyl inh: inhibitors of human CSN-mediated cullin deneddylation; Purified CSN, SCF-Nedd8-OG deneddylation, fluorescence polarization; inhibition, % at 12.5 µM; actives 0.38% (n = 360,000);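 active means pattern-corrected inhibition above about 35%, with an unprinted fluorescence ratio check between 0.5 and 1.5, limit read from the data, passing the limit was not always enough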;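 further: 0% = enzyme with substrate and 100% = substrate without enzyme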
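Assay system: purified human Csn5 enzyme expressed in HEK293T cells; Input: 0.24 nM Csn5 enzyme, final concentration; Reagent: 10 nM SCFSkp2-Nedd8OG; Compound dosing: 12.5 µM single point; Times: reaction 90 min, room temperature; Technique: fluorescence polarization readout.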
Rtt109 HAT inh: inhibitors of Candida albicans Rtt109/Vps75 histone acetyltransferase; inhibition, % at 34.9 µM; Q5AAJ8; purified Rtt109/Vps75, ThioGlo CoA-SH fluorescence, 4 h; actives 0.16% (n = 330,000);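 active means inhibition of at least 50% in every replicate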
Target sequence (Q5AAJ8 whole entry, looked up): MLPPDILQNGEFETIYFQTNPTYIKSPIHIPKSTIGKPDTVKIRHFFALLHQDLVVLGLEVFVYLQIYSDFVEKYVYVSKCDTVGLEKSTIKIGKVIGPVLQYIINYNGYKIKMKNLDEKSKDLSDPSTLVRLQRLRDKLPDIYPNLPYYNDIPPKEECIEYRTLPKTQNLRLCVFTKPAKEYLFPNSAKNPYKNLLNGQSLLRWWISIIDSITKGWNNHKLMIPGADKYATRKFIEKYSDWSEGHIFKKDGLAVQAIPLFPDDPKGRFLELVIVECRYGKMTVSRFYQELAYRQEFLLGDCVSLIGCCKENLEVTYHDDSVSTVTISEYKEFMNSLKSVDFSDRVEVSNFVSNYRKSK
TPT1 inh confirm: TPT1 (C. albicans) inhibition, confirmation | shares compounds with TPT1 inh | recombinant caTPT1, fluorescence polarization, RNase T1 coupled | inhibition, % at 5 µM | actives 74% (n = 2,400);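 active means inhibition above the primary screen limit, the mean inhibition of all tested compounds plus 3 SD, cut at about 25% in these data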
RNase T1 counter: blocks Aspergillus oryzae RNase T1, a TPT1 counter-screen | actives 83% (n = 2,400) | shares compounds with TPT1 inh | inhibition, % at 5 µM | RNase T1 cleavage, fluorescence polarization, 1536-well;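 active means inhibition above the solvent-only control well mean plus 3 SD, limit set per screening run, cut at about 23% in these data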;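 further: plate controls were DMSO wells with enzyme for no effect and wells without RNase T1 for full effect; inhibitors block cleavage so intact labeled substrate keeps polarization high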
Active calls of the source: *; x = not tested or not shown. Hits are enriched below; roughly 1.2% of the tested compounds scored in any of these assays.

SMILES	TPT1 inh	HNF4A DNA FP	CSN deneddyl inh	Rtt109 HAT inh	TPT1 inh confirm	RNase T1 counter
CC(Sc1ncc(C#N)c(N)n1)C(=O)Nc1ccccc1 (centres undefined)	2	0	54*	-3	x	x
O=C(NCCN1CCCC1)c1ccc(Cn2c(=S)[nH]c3cc4c(cc3c2=O)OCO4)cc1	-4	10	12	-6	x	x
Cc1cc(C)cc(C(=O)NC(CC(N)=O)c2ccc(NC3CCCCCCC3)c([N+](=O)[O-])c2)c1 (centres undefined)	-2	4	-6	-1	x	x
Cc1cccc(CN2C(=O)N/C(=C/c3ccc(C)s3)C2=O)c1	98*	35*	17	4	87*	95*
COC(=O)CC/C(O)=C1\C(=O)CC(C)(C)CC1=NCc1nc2ccccc2[nH]1	34*	1	-4	-2	13	18
CCN(CC)c1ccc(/C=C/c2cccc[n+]2C)c(OC)c1	58*	179	140	3	62*	68*
CC1(C(=O)Nc2ccc3c(c2)OCCO3)CCC(=O)N1C1CCN(Cc2ccccc2)CC1 (centres undefined)	x	1	1	x	x	x
O=C(COC(=O)c1ccc(Br)c(S(=O)(=O)N2CCOCC2)c1)NC1CC1	x	-3	-2	1	x	x
O/N=C/c1ccc2ccccc2n1	0	-1	4	-7	x	x
CC(C)(C)OC(=O)N(CCc1ccccc1)Cc1cccc(OCc2cccc(NC(=O)c3ccccc3)c2)c1	x	-2	4	4	x	x
Cc1ccc(-n2c(C)cc(/C=N/Nc3ccc([N+](=O)[O-])cn3)c2C)cc1	34*	3	7	7	35*	47*
COC(=O)CSc1nc(N)c2c3c(sc2n1)C(c1ccccc1)SC(c1ccccc1)C3 (centres undefined)	72*	25	25	-4	22	31*
CC1CC(C)CN(C(=O)C2CCC(CNS(=O)(=O)c3ccccc3)CC2)C1 (centres undefined)	0	0	2	4	x	x
COc1ccc(N=C2O/C(=C/c3sc(=S)n(CC4CCCO4)c3O)N=C2C#N)cc1 (centres undefined)	45*	31	11	x	52*	61*
COc1ccc(CC(=O)OCC(=O)Nc2cc(Cl)ccc2C)cc1	x	0	-4	4	x	x
COc1ccc(Nc2ccc(S(=O)(=O)N3CCCCC3)cc2[N+](=O)[O-])cc1	67*	-4	-2	x	6	9
O=C(COc1ccc(/C=N/NC(=O)c2cc3ccccc3o2)cc1Br)Nc1ccccc1	-1	23	125*	-12	x	x
COc1ccc2c(c1)C(CC(C)=O)N(c1ccc(-c3cccs3)cc1)C(c1ccsc1)=C2 (centres undefined)	x	6	4	x	x	x
Cc1ccc2nc(/C(C#N)=C\c3ccc(N4CCOCC4)o3)[nH]c2c1	139*	136	-10	4	149*	136*
CCOC(=O)CSc1nnc(-c2cc(OC)c(OC)c(OC)c2)o1	-9	-2	7	-6	x	x
CCOc1ccc2nc(/N=C/c3nc(-c4ccc(Br)cc4)oc3O)sc2c1	50*	14	11	-2	58*	68*
COc1cc(OC)c(CN2CCc3c([nH]c4ccccc34)C2)cc1Br	48*	52*	43*	6	6	7
CC(C)N1CCc2c(sc(NC(=O)c3ccc(S(=O)(=O)N4CCOCC4)cc3)c2C#N)C1	127*	98	26	-2	156*	147*
Cc1cc(=O)oc(C)c1C(=O)Nc1ccc2ncccc2c1	25*	-42	-1	-1	35*	45*
COc1cc(C(=O)NCC(=O)OCc2ccccc2Cl)cc(OC)c1OC	-2	-3	7	1	x	x
CCN1CCc2c(sc(N)c2C#N)C1	-2	4	3	-3	x	x
C[C@]12CCC[C@H](O1)c1c(cc3c(c1O)C(=O)c1c(O)cc(O)cc1C3=O)O2	80*	69	38*	2	89*	99*
CSc1nnc2c(=O)[nH]c(=O)n(C)c2n1	x	2	6	7	x	x
